Converted amounts (≈) assume the structure as drawn.
Experiments:
[1] = system: CCRF-CEM; test: In vitro cytotoxicity against CCRF-CEM cells; assay type: functional, cell-based; details: Homo sapiens
In short: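 CCRF-CEM cells were grown in culture for 72 h with compound. The value is the concentration that inhibited growth to 50% of control growth.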

[2] = Metabolic breakdown to the o-sulfate of p-chloroaniline (2-amino-5-chlorophenyl sulfate) by giving 100 mg/kg oral doses of the compound; assay type: ADME, organism-based; set-up: dose 100 mg/kg, route oral; details: in vivo
In short: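 Groups of two to four mice received single 100 mg/kg oral doses of each compound. Urine was pooled over 0-24 h, and the 2-amino-5-chlorophenyl sulfate excreted in 24 h per mouse was quantified as the marker of p-chloroaniline release.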

[3] = system: Mus musculus; test: In vivo antitumor activity of compound against subaxillary implanted 6C3HED lymphosarcoma implanted in C3H mice at a dose of 150 mg/kg administered intraperitoneally daily for a period of 8 days.; assay type: functional; details: ip, 192 h, route intraperitoneal
In short: (§1)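 6C3HED lymphosarcoma was carried in C3H mice. Compound was dosed at the stated route and schedule for 8 days (daily, twice daily, or days 1, 3, 5, 7) and tumor growth inhibition was scored against controls. The table value is the lowest dose giving >80% inhibition, or the highest dose tested. Deaths per group were recorded.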

[4] = system: Mus musculus; test: In vivo antitumor activity of compound against subaxillary implanted 6C3HED lymphosarcoma implanted in C3H mice at a dose of 200 mg/kg administered perorally twice daily for a period of 8 days.; assay type: functional; details: 192 h, route oral; in short: as §1
[5] = system: Mus musculus; test: In vivo antitumor activity of compound against subaxillary implanted 6C3HED lymphosarcoma implanted in C3H mice at a dose of 300 mg/kg administered intraperitoneally daily for a period of 8 days.; assay type: functional; details: ip, 192 h, route intraperitoneal; in short: as §1
[6] = system: Mus musculus; test: In vivo antitumor activity against subaxillary implanted 6C3HED lymphosarcoma implanted in C3H mice at a dose of 150 mg/kg administered perorally twice daily for a period of 8 days.; assay type: functional; details: Mus musculus, 6C3HED, po, 192 h; in short: as §1
[7] = system: Mus musculus; test: In vivo antitumor activity against subaxillary implanted 6C3HED lymphosarcoma implanted in C3H mice at a dose of 300 mg/kg administered perorally daily for a period of 8 days.; assay type: functional; details: 192 h, route oral; in short: as §1
[8] = system: Mus musculus; test: In vivo antitumor activity of compound against subaxillary implanted 6C3HED lymphosarcoma implanted in C3H mice at a dose of 50 mg/kg administered perorally twice daily for a period of 8 days.; assay type: functional; details: 192 h, route oral; in short: as §1
[9] = system: Mus musculus; test: In vivo antitumor activity against subaxillary implanted 6C3HED lymphosarcoma implanted in C3H mice at a dose of 300 mg/kg administered perorally twice daily for a period of 8 days.; assay type: functional; details: 192 h, route oral; in short: as §1
[10] = system: Mus musculus; test: In vivo antitumor activity of compound against subaxillary implanted 6C3HED lymphosarcoma implanted in C3H mice at a dose of 75 mg/kg administered perorally twice daily for a period of 8 days.; assay type: functional; details: 192 h, route oral; in short: as §1
[11] = system: Mus musculus; test: In vivo antitumor activity of compound against subaxillary implanted 6C3HED lymphosarcoma implanted in C3H mice at a dose of 19 mg/kg administered perorally on days 1, 3, 5, 7; assay type: functional; details: route oral; in short: as §1
[12] = system: Mus musculus; test: In vivo antitumor activity of compound against subaxillary implanted 6C3HED lymphosarcoma implanted in C3H mice at a dose of 4.0 mg/kg administered intraperitoneally twice daily for a period of 8 days.; assay type: functional; details: ip, 192 h, route intraperitoneal; in short: as §1

Row | SMILES | IC50 [1] | inhibition in vivo at 300 mg/kg [9] | further results
1 | N[S+]([O-])(=NC(=O)Nc1ccc(Cl)cc1)c1ccc2c(c1)CCC2 (stereo not drawn) | > 20 µg/mL | – | Activity [2]: < 0.15 µM; inhibition in vivo at 150 mg/kg [3]: 86%
2 | Cc1cc(C)cc([S+](N)([O-])=NC(=O)Nc2ccc(Cl)cc2)c1 (stereo not drawn) | 20 µg/mL (≈ 59.2 µM) | – | inhibition in vivo at 200 mg/kg [4]: 77%
3 | CCCC[S+]([O-])(=NC(=O)Nc1ccc(Cl)cc1)NC (stereo not drawn) | > 20 µg/mL | – | inhibition in vivo at 300 mg/kg [5]: 7%
4 | CCN[S+]([O-])(=NC(=O)Nc1ccc(Cl)cc1)c1ccc(C)cc1 (stereo not drawn) | 13.8 µg/mL (≈ 39.2 µM) | – | inhibition in vivo at 150 mg/kg [6]: 87%
5 | Cc1ccc([S+](N)([O-])=NC(=O)Nc2ccc(Cl)cc2)cc1 (stereo in doubt; 14) | > 20 µg/mL | – | inhibition in vivo at 300 mg/kg [5]: 98%; inhibition in vivo at 300 mg/kg [7]: 89%; Activity [2]: < 0.2 µM; inhibition in vivo at 150 mg/kg [3]: 92%; inhibition in vivo at 50 mg/kg [8]: 95%
6 | Cc1ccc([S+]([O-])(=NC(=O)Nc2ccc(Cl)cc2)NCCCO)cc1 (stereo not drawn) | > 20 µg/mL | 89% | –
7 | COC(=O)c1ccc([S+](N)([O-])=NC(=O)Nc2ccc(Cl)cc2)cc1 (stereo not drawn) | > 20 µg/mL | 0% | –
8 | N[S+]([O-])(=NC(=O)Nc1ccc(Cl)cc1)c1ccc(Cl)cc1 (stereo not drawn) | 12.3 µg/mL (≈ 35.7 µM) | – | inhibition in vivo at 50 mg/kg [8]: 80%
9 | CN[S+]([O-])(=NC(=O)N(C)c1ccc(Cl)cc1)c1ccc(C)cc1 (stereo not drawn) | > 20 µg/mL | – | inhibition in vivo at 150 mg/kg [6]: 91%
10 | Cc1cc([S+](N)([O-])=NC(=O)Nc2ccc(Cl)cc2)cc(C)c1Cl (stereo not drawn) | 6.2 µg/mL (≈ 16.7 µM) | 0% | –
11 | Cc1ccc([S+]([O-])(=NC(=O)Nc2ccc(Cl)cc2)NCCO)cc1 (stereo not drawn) | > 20 µg/mL | – | inhibition in vivo at 300 mg/kg [7]: 60%
12 | Cc1ccc([S+](N)([O-])=NC(=O)Nc2ccc(OCc3ccccc3)cc2)cc1 (stereo not drawn) | > 20 µg/mL | 5% | –
13 | Cc1ccc([S+](N)([O-])=NC(=O)Nc2ccccc2)cc1 (stereo not drawn) | > 20 µg/mL | – | inhibition in vivo at 150 mg/kg [6]: 0%
14 | N[S+]([O-])(=NC(=O)Nc1ccc(Cl)cc1)c1ccc(C=O)cc1 (stereo not drawn) | 5.6 µg/mL (≈ 16.6 µM) | – | inhibition in vivo at 150 mg/kg [3]: 80%
15 | Cc1ccc([S+](N)([O-])=NC(=O)Nc2ccc(C(F)(F)F)cc2)cc1 (stereo not drawn) | > 20 µg/mL | – | –
16 | Cc1ccc([S+]([O-])(=NC(=O)Nc2ccc(Cl)cc2)NC(C)C)cc1 (stereo not drawn) | 1.4 µg/mL (≈ 3.83 µM) | – | inhibition in vivo at 75 mg/kg [10]: 86%
17 | Cc1cc([S+](N)([O-])=NC(=O)Nc2ccc(Cl)cc2)cc(C)c1C (stereo not drawn) | 12.7 µg/mL (≈ 36.1 µM) | – | inhibition in vivo at 19 mg/kg [11]: 95%
18 | Cc1ccc([S+](N)([O-])=NC(=O)Nc2ccc(Cl)cc2)cc1C (stereo not drawn) | > 20 µg/mL | – | inhibition in vivo at 4 mg/kg [12]: 97%
19 | CCCCN[S+]([O-])(=NC(=O)Nc1ccc(Cl)cc1)c1ccc(C)cc1 (stereo not drawn) | 0.4 µg/mL (≈ 1.05 µM) | – | inhibition in vivo at 150 mg/kg [6]: 88%
20 | CC(=O)N(C)[S+]([O-])(=NC(=O)Nc1ccc(Cl)cc1)c1ccc(C)cc1 (stereo not drawn) | 9.6 µg/mL (≈ 25.3 µM) | – | inhibition in vivo at 150 mg/kg [6]: 98%
21 | CC(=O)N(C(=O)N=[S+]([O-])(c1ccc(C)cc1)N(C)C(C)=O)c1ccc(Cl)cc1 (stereo not drawn) | 5.6 µg/mL (≈ 13.3 µM) | – | inhibition in vivo at 150 mg/kg [6]: 83%
22 | COc1ccc(NC(=O)N=[S+](N)([O-])c2ccc(C)cc2)cc1 (stereo not drawn) | > 20 µg/mL | 0% | –
23 | Cc1ccc([S+]([O-])(=NC(=O)Nc2ccc(Cl)cc2)NCc2ccccc2)cc1 (stereo not drawn) | 8.7 µg/mL (≈ 21 µM) | 87% | –
24 | Cc1ccc(NC(=O)N=[S+](N)([O-])c2ccc(C)cc2)cc1 (stereo not drawn) | > 20 µg/mL | – | inhibition in vivo at 300 mg/kg [7]: 40%
25 | CC(=O)N[S+]([O-])(=NC(=O)Nc1ccc(Cl)cc1)c1ccc(C)cc1 (stereo not drawn) | > 20 µg/mL | 84% | –
26 | Cc1ccc([S+]([O-])(=NC(=O)Nc2ccc(Cl)cc2)N(C)C)cc1 (stereo not drawn) | > 20 µg/mL | 63% | –
27 | CCCCN(C(C)=O)[S+]([O-])(=NC(=O)Nc1ccc(Cl)cc1)c1ccc(C)cc1 (stereo not drawn) | 12.5 µg/mL (≈ 29.6 µM) | 53% | –

Reference: ChEMBL document CHEMBL1129963, “Sulfonimidamide analogs of oncolytic sulfonylureas” (J Med Chem, 1997)
